Data as given in ChEMBL document CHEMBL2029273, “Structure-based design of potent and ligand-efficient inhibitors of CTX-M class A β-lactamase” (J Med Chem, 2012).
≈ marks a conversion by molar mass, not a printed value. Calls of active or inactive are those of the source. The rule behind the calls is not given here.

Assays:
[1] = Inhibition of beta-lactamase CTX-M using nitrocefin as substrate
Escherichia coli [2] = assay: Antibacterial activity against Escherichia coli expressing CTX-M-14 beta-lactamase; type: functional
Method in brief: (§1)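 MIC per CLSI broth dilution in Mueller-Hinton medium. Compound dissolved in DMSO and diluted in medium, DMSO kept below 10%. Tested alone against clinical E. coli isolates carrying the named CTX-M enzyme. Values are the average of three independent experiments.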

Escherichia coli [3] = assay: Antibacterial activity against Escherichia coli expressing CTX-M-9 beta-lactamase; type: functional; method in brief: as §1
Escherichia coli [4] = assay: Antibacterial activity against Escherichia coli expressing CTX-M-9 beta-lactamase assessed as potentiation of cefotaxime MIC; type: functional
Method in brief: (§2)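 Combination MIC per CLSI in Mueller-Hinton medium against clinical E. coli isolates carrying the named CTX-M enzyme. Inhibitor in DMSO (below 10%) was paired with cefotaxime at a 1:1 β-lactam:inhibitor ratio. Values are the average of three independent experiments.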

Escherichia coli [5] = assay: Antibacterial activity against Escherichia coli expressing CTX-M-14 beta-lactamase assessed as potentiation of cefotaxime MIC; type: functional; method in brief: as §2
Escherichia coli [6] = assay: Antibacterial activity against Escherichia coli expressing CTX-M-9 beta-lactamase assessed as inhibition zone at 15 to 30 ug by disk diffusion assay; type: functional, organism-based
Method in brief: (§3)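 Disk diffusion: bacteria suspended in sterile water to 0.5 McFarland, diluted a further 10-fold and spread on Mueller-Hinton agar. Plates dried 10 min before disks were applied: cefotaxime 30 μg, inhibitor 30 μg, cefotaxime:inhibitor 30:15 or 30:30 μg, or solvent.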

Escherichia coli [7] = assay: Antibacterial activity against Escherichia coli expressing CTX-M-9 beta-lactamase assessed as increase of cefotaxime inhibition zone at 15 to 30 ug by disk diffusion assay; type: functional, organism-based; method in brief: as §3

| Ki ([1]; read-out: Ki) [µM] | SMILES | other results |
| --- | --- | --- |
| 4.5 | Cc1cccc(C(=O)Nc2cccc(-c3nnn[nH]3)c2)c1 | – |
| 7.2 | N#Cc1cccc(C(=O)Nc2cccc(-c3nnn[nH]3)c2)c1 | – |
| 3.1 | O=C(Nc1cccc(-c2nnn[nH]2)c1)c1cccc(C2CC2)c1 | – |
| 6.2 | O=C(Nc1cccc(-c2nnn[nH]2)c1)c1cccc(Cl)c1 | – |
| 17.1 | COc1cccc(C(=O)Nc2cccc(-c3nnn[nH]3)c2)c1 | – |
| 10.2 | CC(=O)c1cccc(C(=O)Nc2cccc(-c3nnn[nH]3)c2)c1 | – |
| 3.8 | O=C(Nc1cccc(-c2nnn[nH]2)c1)c1cccc([N+](=O)[O-])c1 | – |
| 6.9 | COC(=O)c1cccc(C(=O)Nc2cccc(-c3nnn[nH]3)c2)c1 | – |

The remaining lines, values behind:

| SMILES | Ki ([1]; read-out: Ki) [µM] | other results |
| --- | --- | --- |
| CO/N=C(\C(=O)N[C@@H]1C(=O)N2C(C(=O)O)=C(COC(C)=O)CS[C@H]12)c1csc(N)n1 [CEFOTAXIME] | – | MIC (Escherichia coli [2]): 32 mg/L (≈ 70.3 µM); MIC (Escherichia coli [3]): 64 mg/L (≈ 141 µM) |
| O=C(Nc1cccc(-c2nnn[nH]2)c1)c1cc(O)cc(C(F)(F)F)c1 | 0.63 | – |
| O=C(Nc1cccc(-c2nnn[nH]2)c1)c1cccc2[nH]ccc12 | 6.6 | – |
| O=C(Nc1cccc(-c2nnn[nH]2)c1)c1cc(C(F)(F)F)cc2[nH]cnc12 | 0.089 | MIC (Escherichia coli [2]): ≥ 64 mg/L; fold change (FC) (Escherichia coli [4]): 64; fold change (FC) (Escherichia coli [5]): 64; inhibition zone (IZ) (Escherichia coli [6]): inactive; inhibition zone (IZ) (Escherichia coli [7]): Dose-dependent effect; MIC (Escherichia coli [3]): ≥ 64 mg/L |
| O=C(Nc1cccc(-c2nnn[nH]2)c1)c1ccc2[nH]ccc2c1 | 1.9 | – |
| N#Cc1ccc(C(=O)Nc2cccc(-c3nn[nH]n3)c2)cc1 | – | Ki [1]: Not Active |
| O=C(Nc1cccc(-c2nnn[nH]2)c1)c1cc(F)cc2[nH]cnc12 | 2.7 | – |
| O=C(Nc1cccc(-c2nnn[nH]2)c1)c1cc(O)cc(Br)c1 | 0.57 | – |
| Nc1cc(C(=O)Nc2cccc(-c3nnn[nH]3)c2)cc(C(F)(F)F)c1 | 1 | – |
| N#Cc1cc(Br)cc(C(=O)Nc2cccc(-c3nnn[nH]3)c2)c1 | 34.1 | – |
